Data on one compound can be found in ChEMBL document CHEMBL4261600 (Eur J Med Chem, 2018).

The structures appear in SMILES notation. The source made the active and inactive calls. The calls are words filed in the database; no cut-off is given here.

By GI50 is commonly meant the concentration giving 50% growth inhibition. Read a low GI50 as more potent growth inhibition.

The species named for series [1] is Homo sapiens. The series is described as follows: Induction of apoptosis in human MEC1 cells assessed as decrease in c-MYC level at 0.01 uM after 24 hrs by immunoblotting analysis. It counts as functional, cell-based. (In general: Immunoblotting shows a protein as a band on a membrane.)
The next series concerns A-431. The series is described as follows: Antiproliferative activity against human A431 cells after 72 hrs by Celltiter-Glo assay. In kind it is functional. To be noted: A-431, 72 h. The method, boiled down: (§1)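 Cells seeded at 3000/well in 96-well plates, exposed to serially diluted compound for 72 h at 37 °C, 5% CO2. Viability read by CellTiter-Glo luminescence and normalized to DMSO control. GI50 derived from curve fit, mean of three independent measurements. Culture media: DMEM/10% FBS for adherent lines; IMDM for MV4-11 and MEC-1/2; RPMI 1640 for suspension lines and CHL.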

Another series relates to SK-N-BE(2)-M17. The series is described as follows: Antiproliferative activity against human BE(2)-M17 cells after 72 hrs by Celltiter-Glo assay. It counts as functional. To be noted: SK-N-BE(2)-M17, 72 h. The method, boiled down: as §1
A general note: ATP-based viability assays read luminescence as a measure of living cells.

Series [2] deals with HL-60. The series is described as follows: Antiproliferative activity against human HL60 cells after 72 hrs by Celltiter-Glo assay. To be noted: HL-60, 72 h. It counts as functional. The method, boiled down: as §1
The species named for series [3] is Homo sapiens. In words: Induction of apoptosis in human MEC1 cells assessed as decrease in MCL-1 level at 0.01 uM after 24 hrs by immunoblotting analysis. It counts as functional, cell-based.
Another series relates to Ramos. In words: Antiproliferative activity against human Ramos cells after 72 hrs by Celltiter-Glo assay. It counts as functional. The method in brief: as §1
The subject of the next series is MOLM-13. In words: Antiproliferative activity against human MOLM13 cells after 72 hrs by Celltiter-Glo assay. It counts as functional. The note with it: MOLM-13, 72 h. The method, boiled down:
as §1

For series [4], the species on record is Homo sapiens. In words: Induction of apoptosis in human MEC1 cells assessed as decrease in caspase-3 level after 24 hrs by immunoblotting analysis. It counts as functional, cell-based.
For another series, the system named is COLO 205. The series is described as follows: Antiproliferative activity against human COLO205 cells after 72 hrs by Celltiter-Glo assay. It counts as functional. The note with it: COLO 205, 72 h. The method in brief:
as §1

In series [5] the test system is MV4-11. In words: Induction of apoptosis in human MV4-11 cells assessed as decrease in caspase-3 level after 24 hrs by immunoblotting analysis. It counts as functional, cell-based.
The next series has as its system MOLM-14. In words: Antiproliferative activity against human MOLM14 cells after 72 hrs by Celltiter-Glo assay. In kind it is functional. The note with it: MOLM-14, 72 h. The method, boiled down:
as §1

In the next series the test system is SKM-1. In words: Antiproliferative activity against human SKM1 cells after 72 hrs by Celltiter-Glo assay. The note with it: SKM-1, 72 h. In kind it is functional. The method, boiled down:
as §1

The subject of the next series is OCI-AML-3. In words: Antiproliferative activity against human OCI-AML3 cells after 72 hrs by Celltiter-Glo assay. In kind it is functional. The note with it: OCI-AML-3, 72 h. The method, boiled down:
as §1

The test system of series [6] is HL-60. In words: Induction of apoptosis in human HL60 cells assessed as decrease in MCL-1 level at 0.01 uM after 24 hrs by immunoblotting analysis. It counts as functional, cell-based.
Series [7] has as its system HL-60. In words: Induction of apoptosis in human HL60 cells assessed as decrease in caspase-3 level after 24 hrs by immunoblotting analysis. It counts as functional, cell-based.
In series [8] the test system is HL-60. In words: Induction of apoptosis in human HL60 cells assessed as decrease in c-MYC level at 0.01 uM after 24 hrs by immunoblotting analysis. It counts as functional, cell-based.
A further series deals with GISTT1. In words: Antiproliferative activity against human GISTT1 cells after 72 hrs by Celltiter-Glo assay. In kind it is functional. The note with it: GISTT1, 72 h. The method in brief:
as §1

The next series has as its system A-375. The series is described as follows: Antiproliferative activity against human A375 cells after 72 hrs by Celltiter-Glo assay. It counts as functional. To be noted: A-375, 72 h. The method in brief:
as §1

Series [9] in a line: Antiproliferative activity against CHO cells after 72 hrs by Celltiter-Glo assay. It counts as cell-based, Cricetulus griseus. The note with it: chinese hamster. The method in brief: as §1
A short description of series [10]: Antiproliferative activity against human MEC2 cells after 72 hrs by Celltiter-Glo assay. In kind it is functional. To be noted: MEC2, 72 h. The method in brief: as §1
The test system of series [11] is MV4-11. The series is described as follows: Induction of apoptosis in human MV4-11 cells assessed as decrease in MCL-1 level at 0.01 uM after 24 hrs by immunoblotting analysis. It counts as functional, cell-based.
Series [12] relates to MV4-11. In words: Induction of apoptosis in human MV4-11 cells assessed as decrease in c-MYC level at 0.01 uM after 24 hrs by immunoblotting analysis. It counts as functional, cell-based.
The next series concerns U-937. In words: Antiproliferative activity against human U937 cells after 72 hrs by Celltiter-Glo assay. In kind it is functional. To be noted: U-937, 72 h. The method in brief:
as §1

A short description of series [13]: Antiproliferative activity against human MEC1 cells after 72 hrs by Celltiter-Glo assay. It counts as functional. The note with it: MEC1, 72 h. The method, boiled down:
as §1

Take `CCc1cnn2c(NCc3ccc[n+]([O-])c3)cc(N3CCCC[C@H]3CCO)nc12` [DINACICLIB]: the result in the series listed under Homo sapiens [1], in the series filed under Homo sapiens [3], with HL-60 [6], in the series on HL-60 [8], in the series with MV4-11 [11] and in the series on MV4-11 [12] was Active. Moreover, the GI50 with A-431 was 11 nM; with SK-N-BE(2)-M17, 21 nM; in the series on HL-60 [2], 8 nM; in the series on Ramos, 8.6 nM; in the series with MOLM-13, 3.3 nM; in the series on COLO 205 it was 6.8 nM. The GI50 is 4.5 nM in the series with MOLM-14; 11 nM with SKM-1; 13 nM in the series on OCI-AML-3; 8.8 nM in the series with GISTT1; 11 nM in the series with A-375; 11 nM in series [10]. Also, the values for the 50% growth inhibitory concentration (GI50) (with U-937; in series [13]) were 10 nM and 3.6 nM, respectively. The Activity entry in the series filed under Homo sapiens [4], with MV4-11 [5] and in the series on HL-60 [7] was “Dose-dependent effect” throughout. This compound came in with a GI50 at 72 h in [9] of 160 nM.
